Converted amounts (≈) assume the structure as drawn.
Legend:
[1] = test system: Escherichia coli; assay: Minimum inhibitory concentration against Escherichia coli (H560); assay type: functional
Summary of the method: (§1)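 MICs were determined by standard microtitration against a panel of 11 bacterial strains. Aqueous stock solutions were prepared with 0.1 N sodium or potassium hydroxide.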

[2] = test system: Escherichia coli; assay: Minimum inhibitory concentration against Escherichia coli (vogel); assay type: functional; summary of the method: as §1
[3] = test system: Enterobacter cloacae; assay: Minimum inhibitory concentration against Enterobacter cloacae. (MA2446).; assay type: functional
[4] = target: DNA gyrase (Escherichia coli) (UniProt P0AES6+P0AES4); assay: Concentration required for 50% inhibition of gyrase.; assay type: protein-complex assay
Summary of the method: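 DNA gyrase inhibition: the drug concentration (µg/mL) giving 50% inhibition (I50) was recorded, along with the lowest concentration inducing gyrase-mediated DNA cleavage. Data come from duplicate experiments with ±50% reproducibility.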

[5] = test system: Klebsiella pneumoniae; assay: Minimum inhibitory concentration against Klebsiella pneumoniae (MGH-2); assay type: functional; summary of the method: as §1
[6] = test system: Pseudomonas aeruginosa; assay: Minimum inhibitory concentration against Pseudomonas aeruginosa. (UI-18); assay type: functional; summary of the method: as §1
[7] = test system: Providencia rettgeri; assay: Minimum inhibitory concentration against Providencia rettgeri. (M1771); assay type: functional; summary of the method: as §1
[8] = test system: Streptococcus pyogenes; assay: Minimum inhibitory concentration against Streptococcus pyogenes (C203).; assay type: functional; summary of the method: as §1
[9] = test system: Staphylococcus aureus; assay: Minimum inhibitory concentration against Staphylococcus aureus (H-228).; assay type: functional; summary of the method: as §1
[10] = test system: Staphylococcus aureus; assay: Minimum inhibitory concentration against Staphylococcus aureus (UC76).; assay type: functional; summary of the method: as §1
[11] = test system: Streptococcus pneumoniae; assay: Minimum inhibitory concentration against Streptococcus pneumoniae (SV-1).; assay type: functional; summary of the method: as §1
[12] = test system: Enterobacter; assay: Minimum inhibitory concentration against gram-negative enterobacteriaceae.; assay type: functional
Summary of the method: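 This value is the geometric mean of microtitration MICs for the Gram-negative Enterobacteriaceae strains in the 11-organism panel. Aqueous stocks were prepared in 0.1 N sodium or potassium hydroxide.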

[13] = test system: Enterococcus faecalis; assay: Minimum inhibitory concentration against Streptococcus faecalis (MGH-2).; assay type: functional; summary of the method: as §1

Compound	MIC [1] [µg/mL]	MIC [2] [µg/mL]	MIC [3] [µg/mL]	IC50 [4] [µg/mL]	MIC [5] [µg/mL]	MIC [6] [µg/mL]	MIC [7] [µg/mL]	MIC [8] [µg/mL]	MIC [9] [µg/mL]	MIC [10] [µg/mL]	MIC [11] [µg/mL]	MIC [12] [µg/mL]	MIC [13] [µg/mL]
CCNCC1CCN(c2c(F)cc3c(=O)c(C(=O)O)cn(OC)c3c2F)C1 (centres undefined)	0.4 (≈ 1.05 µM)	0.4 (≈ 1.05 µM)	0.4 (≈ 1.05 µM)	27 (≈ 70.8 µM)	0.2 (≈ 0.524 µM)	6.3 (≈ 16.5 µM)	1.6 (≈ 4.2 µM)	0.8 (≈ 2.1 µM)	0.8 (≈ 2.1 µM)	0.2 (≈ 0.524 µM)	0.8 (≈ 2.1 µM)	0.46 (≈ 1.21 µM)	0.8 (≈ 2.1 µM)
C=Cn1cc(C(=O)O)c(=O)c2cc(F)c(N3CCC(CNCC)C3)c(F)c21 (centres undefined)	0.1 (≈ 0.265 µM)	0.2 (≈ 0.53 µM)	0.2 (≈ 0.53 µM)	2.9 (≈ 7.68 µM)	0.4 (≈ 1.06 µM)	1.6 (≈ 4.24 µM)	1.6 (≈ 4.24 µM)	0.1 (≈ 0.265 µM)	0.4 (≈ 1.06 µM)	0.1 (≈ 0.265 µM)	0.2 (≈ 0.53 µM)	0.3 (≈ 0.795 µM)	0.4 (≈ 1.06 µM)
CN1CCN(c2c(F)cc3c(=O)c(C(=O)O)cn(CCF)c3c2F)CC1 [FLEROXACIN]	0.1 (≈ 0.271 µM)	0.2 (≈ 0.542 µM)	0.2 (≈ 0.542 µM)		0.2 (≈ 0.542 µM)	1.6 (≈ 4.33 µM)	0.4 (≈ 1.08 µM)	6.3 (≈ 17.1 µM)	0.8 (≈ 2.17 µM)	0.2 (≈ 0.542 µM)	6.3 (≈ 17.1 µM)	0.2 (≈ 0.542 µM)	3.1 (≈ 8.39 µM)
CCNCC1CCN(c2c(F)cc3c(=O)c(C(=O)O)cn(C4CCC4)c3c2F)C1 (centres undefined)	0.1 (≈ 0.247 µM)	0.2 (≈ 0.493 µM)	0.4 (≈ 0.987 µM)	26 (≈ 64.1 µM)	0.4 (≈ 0.987 µM)	3.1 (≈ 7.65 µM)	3.1 (≈ 7.65 µM)	0.2 (≈ 0.493 µM)	0.1 (≈ 0.247 µM)	0.05 (≈ 0.123 µM)	0.1 (≈ 0.247 µM)	0.4 (≈ 0.987 µM)	0.2 (≈ 0.493 µM)
CCNCC1CCN(c2c(F)cc3c(=O)c(C(=O)O)cn(-c4ccccc4)c3c2F)C1 (centres undefined)	0.8 (≈ 1.87 µM)	1.6 (≈ 3.74 µM)	1.6 (≈ 3.74 µM)	29 (≈ 67.8 µM)	1.6 (≈ 3.74 µM)	6.3 (≈ 14.7 µM)	6.3 (≈ 14.7 µM)	1.6 (≈ 3.74 µM)	0.8 (≈ 1.87 µM)	0.2 (≈ 0.468 µM)	1.6 (≈ 3.74 µM)	1.83 (≈ 4.28 µM)	0.8 (≈ 1.87 µM)
